# Changes are numbered by the printed parent chain. Read-outs that look alike come from different tables or passages of the source.
# Key:
# DHP A Ferric = assay: H2O2-dependent oxidation of haloindoles monitored by HPLC, isoenzyme A; assay type: biochemical, Amphitrite ornata; settings: DHP A Ferric 10 μM; [haloindole] = [H2O2] = 500 μM; pH 7, 25 °C, 5 min
# How it was run: (§1)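 Triplicate reactions at 25 °C, pH 7, in 5% MeOH/100 mM KPi. Enzyme (10 μM final; ferric isoenzyme A or oxyferrous DHP B) was premixed with haloindole (500 μM), and reactions were started with 500 μM H2O2. After 5 min, reactions were quenched with excess catalase and diluted 10-fold in buffer. Analysis was by C18 reverse-phase HPLC (water/TFA to MeCN gradient) with diode-array detection, quantified against standard calibration curves.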
# ferric WT DHP B [1] = target: T1, ferric WT DHP B (Amphitrite ornata, UniProt Q9NAV7); assay: H2O2-dependent oxidation of haloindoles monitored by HPLC; assay type: biochemical; settings: for conversion (%): 5 min
# T1 sequence (Q9NAV7 1-138): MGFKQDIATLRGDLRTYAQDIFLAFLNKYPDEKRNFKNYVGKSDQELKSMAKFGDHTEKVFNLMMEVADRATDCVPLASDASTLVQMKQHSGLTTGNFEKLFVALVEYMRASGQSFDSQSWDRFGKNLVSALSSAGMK
# How it was run: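 Triplicate reactions at 25 °C in 5% MeOH/100 mM KPi, pH 7, unless pH varied. Ferric DHP B (10 μM final) was premixed with substrate (500 μM final), and reactions were started with H2O2 (500 μM). Additives: 10% v/v DMSO, 500 μM mannitol, SOD, or buffer containing 500 mM sodium formate. Reactions were quenched with excess catalase after 5 min and diluted 10-fold. C18 reverse-phase HPLC used photodiode-array detection, with conversion from standard calibration curves.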
# oxyferrous DHP B = target: T2, oxyferrous DHP B (Amphitrite ornata, UniProt Q9NAV7); assay: Stopped-flow UV-vis with oxyferrous DHP B / Compound II; assay type: biochemical; settings: preincubated with 2.5 equiv 5-Br-indole, 5 equiv H2O2, pH 7
# T2 sequence (Q9NAV7 1-138): T1 sequence (Q9NAV7 1-138)
# How it was run: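 Single-mixing rapid-scan stopped-flow at 20 °C in 5% MeOH/100 mM KPi, pH 7.0. Oxyferrous DHP B (10 μM) was preincubated with 2.5 equiv 5-Br-indole, then rapidly mixed with 5 equiv H2O2. 800 spectra were collected over 83 s. Spectra were fitted to component species to obtain relative concentration time courses.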
# WT DHP B Compound ES = target: T3, WT DHP B Compound ES (Amphitrite ornata, UniProt Q9NAV7); assay: Double-mixing stopped-flow UV-vis, preformed Compound ES; assay type: biochemical
# T3 sequence (Q9NAV7 1-138): T1 sequence (Q9NAV7 1-138)
# How it was run: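 Double-mixing rapid-scan stopped-flow UV-vis at 20 °C in 5% MeOH/100 mM KPi, pH 7. Ferric wild-type DHP B (10 μM) was mixed with 10 equiv H2O2 and aged 350 ms to accumulate Compound ES. It was then mixed with 10, 25 or 50 equiv 5-Br-indole, and 800 scans were taken over 83 s. Spectra were fitted to component time courses.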
# [2] = target: T4, DHP B(Y28F/Y38F) Compound I (Amphitrite ornata, UniProt Q9NAV7, Y29F/Y39F); assay: Double-mixing stopped-flow UV-vis, preformed Compound I; assay type: biochemical
# T4 sequence (Q9NAV7 1-138 Y29F/Y39F): T1 sequence (Q9NAV7 1-138) with Y29F, Y39F
# ferric WT DHP B [3] = target: T1, ferric WT DHP B; assay: 5-haloindole binding studies
# [4] = target: horse heart myoglobin (hhMb) (Equus caballus, UniProt P68082); assay: H2O2-dependent oxidation of 5-Br-indole monitored by HPLC, myoglobin; assay type: biochemical; settings: hhMb 10 μM; [haloindole] = [H2O2] = 500 μM; pH 7, 25 °C, 5 min; n.d. = none detected
# DHP B Oxyferrous = target: T5, DHP B Oxyferrous (Amphitrite ornata, UniProt Q9NAV7); assay: H2O2-dependent oxidation of haloindoles monitored by HPLC, oxyferrous enzyme; assay type: biochemical; settings: DHP B Oxyferrous 10 μM; [haloindole] = [H2O2] = 500 μM; pH 7, 25 °C, 5 min
# T5 sequence (Q9NAV7 1-138): T1 sequence (Q9NAV7 1-138)
# How it was run: as §1
# [5] = target: T6, horseradish peroxidase (HRP) (Armoracia rusticana, UniProt P00433); assay: H2O2-dependent oxidation of 5-Br-indole monitored by HPLC, HRP; assay type: biochemical; settings: HRP 10 μM; [haloindole] = [H2O2] = 500 μM; pH 7, 25 °C, 5 min; n.d. = none detected
# T6 sequence (P00433 31-338 limits assumed): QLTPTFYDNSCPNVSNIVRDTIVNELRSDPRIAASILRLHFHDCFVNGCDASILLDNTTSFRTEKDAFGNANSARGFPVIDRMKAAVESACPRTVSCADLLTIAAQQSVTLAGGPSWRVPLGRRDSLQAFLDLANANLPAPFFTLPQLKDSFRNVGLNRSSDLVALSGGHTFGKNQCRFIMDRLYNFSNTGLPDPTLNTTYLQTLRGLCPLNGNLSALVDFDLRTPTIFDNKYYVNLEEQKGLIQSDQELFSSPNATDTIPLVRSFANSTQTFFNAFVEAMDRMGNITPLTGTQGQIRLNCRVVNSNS
# ferric DHP B = target: T7, ferric DHP B (Amphitrite ornata, UniProt Q9NAV7); assay: Reactivity studies of 5-Br-3-oxindole by UV-vis; assay type: biochemical
# T7 sequence (Q9NAV7 1-138): T1 sequence (Q9NAV7 1-138)
# How it was run: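 5-Br-3-acetoxyindole (250 μM) was incubated <1 min with or without 10 μM ferric wild-type DHP B in 5% MeOH/100 mM KPi, pH 7, in a quartz cuvette. Porcine liver esterase (45 U) started the reaction, and UV-vis spectra were taken over time, aerobically or anaerobically (argon-degassed solutions, glovebox, sealed cuvette). Indigo product was quantified at 659 nm using ε = 22 140 M–1 cm–1.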
# ferric WT DHP B [6] = target: T1, ferric WT DHP B; settings: cited from earlier work
# [7] = DHP B Ferric, anaerobic, [haloindole] = [H2O2] = 500 μM, pH 7, 25 °C
# [8] = 10 equiv 5-Br-indole, 10 equiv H2O2, pH 7
# [9] = read-out: apparent dissociation constant (Kd), 10 μM ferric WT DHP B, 100 mM KPi pH 7, 10% MeOH
# Sequence of horse heart myoglobin (hhMb) (P68082 whole entry): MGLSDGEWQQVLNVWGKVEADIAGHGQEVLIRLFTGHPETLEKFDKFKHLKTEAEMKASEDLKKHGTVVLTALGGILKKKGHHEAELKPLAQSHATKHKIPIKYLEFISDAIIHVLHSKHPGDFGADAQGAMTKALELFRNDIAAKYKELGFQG
smiles,measurement,setting,value
Brc1cccc2[nH]ccc12 [4-Br-indole],conversion (%),DHP A Ferric,15.7 (±0.7) %
same,conversion (%),ferric WT DHP B [1]; [7],40.1 (±0.9) %
Brc1ccc2[nH]ccc2c1 [5-Br-indole],conversion (%),DHP A Ferric,20.3 (±1.7) %
same,"kobs, conversion of oxyferrous DHP B to Compound II",oxyferrous DHP B,(3.30 ± 0.01) × 10^–2 s^–1
same,"kobs, formation of mixture of oxyferrous and ferric DHP B at longer observation times",WT DHP B Compound ES; [8],(1.39 ± 0.08) × 10^–2 s^–1
same,"kobs, reduction of preformed Compound ES to ferric DHP B",WT DHP B Compound ES; [8],(2.54 ± 0.05) × 10^5 M^–1 s^–1
same,time for reduction of Compound ES (within mixing time),WT DHP B Compound ES; ≥25 equiv 5-Br-indole,< 2.5 ms
same,time to conversion to oxyferrous DHP B(Y28F/Y38F),[2]; 10 equiv 5-Br-indole,697 s
same,time to conversion to oxyferrous DHP B(Y28F/Y38F),[2]; 50 equiv 5-Br-indole,120 s
same,Kd,ferric WT DHP B [3],150 ± 10 µM
same,conversion (%),[4],no reactivity
same,conversion (%),DHP B Oxyferrous,44.9 (±4.8) %
same,conversion (%),"ferric WT DHP B [1]; DHP B Ferric + 500 μM 4-BP, pH 7, 25 °C",23.2 (±5.1) %
same,conversion (%),"ferric WT DHP B [1]; DHP B Ferric + 500 μM mannitol, pH 7, 25 °C",46.2 (±1.6) %
same,conversion (%),"ferric WT DHP B [1]; DHP B Ferric + 500 mM formate, pH 7, 25 °C",45.8 (±1.1) %
same,conversion (%),"ferric WT DHP B [1]; DHP B Ferric + 10% DMSO, pH 7, 25 °C",45.0 (±4.4) %
same,conversion (%),"ferric WT DHP B [1]; DHP B Ferric + SOD ∼2 U/μL, pH 7, 25 °C",46.1 (±0.7) %
same,conversion (%),ferric WT DHP B [1]; [7],53.3 (±0.3) %
same,conversion (%),"ferric WT DHP B [1]; DHP B Ferric, pH 5, 25 °C",63.4 (±0.1) %
same,conversion (%),"ferric WT DHP B [1]; DHP B Ferric, pH 6, 25 °C",54.7 (±1.9) %
same,conversion (%),"ferric WT DHP B [1]; DHP B Ferric, pH 8, 25 °C",34.4 (±2.4) %
same,conversion (%),[5],no reactivity
Clc1ccc2[nH]ccc2c1 [5-Cl-indole],Kd,ferric WT DHP B [3]; [9],317 ± 23 µM
"O=C1/C(=C2\Nc3ccc(Br)cc3C2=O)Nc2ccc(Br)cc21 [5,5′-Br2-indigo, (E)-5,5′-dibromo-[2,2′-biindolinylidene]-3,3′-dione]","5,5′-Br2-indigo formation aerobic versus anaerobic",ferric DHP B; DHP present,~4 fold
same,"5,5′-Br2-indigo formed in the presence of DHP versus the absence of enzyme","ferric DHP B; aerobic, after 5 min",45 fold
same,"5,5′-Br2-indigo concentration formed from 5-Br-3-oxindole","ferric DHP B; anaerobic, 10 μM DHP, after 10 min",~8 µM
same,product distribution of 5-Br-indole reaction (HPLC),"ferric WT DHP B [1]; 5-Br-indole 500 μM, DHP B 10 μM, H2O2 500 μM, pH 7, 1a determined from mass balance",~2%
Ic1ccc2[nH]ccc2c1 [5-I-indole],Kd,ferric WT DHP B [3]; [9],62 ± 10 µM
Fc1ccc2[nH]ccc2c1 [5-F-indole],changes in the optical difference spectra upon binding,ferric WT DHP B [3]; even at the highest concentrations tested (up to 100 equiv),No significant changes
c1ccc2[nH]ccc2c1 [indole],reactivity lower than 5-Br-indole,"ferric WT DHP B [1]; ferric WT DHP B, pH 7",2 fold
"Oc1ccc(Br)cc1 [4-bromophenol, reference compound]",attenuation in reactivity of 5-Br-indole,ferric WT DHP B [1]; in the presence of 500 μM 4-bromophenol,2 fold
same,Kd,ferric WT DHP B [6],~1200 µM
